Our source for the inhibition values is ChEMBL document CHEMBL2424622, “Development of amino-pyrimidine inhibitors of c-Jun N-terminal kinase (JNK): kinase profiling guided optimization of a 1,2,3-benzotriazole lead” (Bioorg Med Chem Lett, 2013).

Test [1] has as its target Glycogen synthase kinase-3 beta (Homo sapiens, UniProt P49841). Kind of test: Competitive binding affinity to GSK3beta (unknown origin) at 10 uM in presence of ATP relative to control.
Test [2] concerns the target Activin receptor type-2B (Homo sapiens) (UniProt Q13705). Nature of the test: Competitive binding affinity to ACVR2B (unknown origin) at 10 uM in presence of ATP relative to control.
The target in test [3] is Death-associated protein kinase 1 (Homo sapiens, UniProt P53355). Kind of test: Competitive binding affinity to DAPK1 (unknown origin) at 10 uM in presence of ATP relative to control.
Sequence of Death-associated protein kinase 1 (P53355 whole entry, looked up): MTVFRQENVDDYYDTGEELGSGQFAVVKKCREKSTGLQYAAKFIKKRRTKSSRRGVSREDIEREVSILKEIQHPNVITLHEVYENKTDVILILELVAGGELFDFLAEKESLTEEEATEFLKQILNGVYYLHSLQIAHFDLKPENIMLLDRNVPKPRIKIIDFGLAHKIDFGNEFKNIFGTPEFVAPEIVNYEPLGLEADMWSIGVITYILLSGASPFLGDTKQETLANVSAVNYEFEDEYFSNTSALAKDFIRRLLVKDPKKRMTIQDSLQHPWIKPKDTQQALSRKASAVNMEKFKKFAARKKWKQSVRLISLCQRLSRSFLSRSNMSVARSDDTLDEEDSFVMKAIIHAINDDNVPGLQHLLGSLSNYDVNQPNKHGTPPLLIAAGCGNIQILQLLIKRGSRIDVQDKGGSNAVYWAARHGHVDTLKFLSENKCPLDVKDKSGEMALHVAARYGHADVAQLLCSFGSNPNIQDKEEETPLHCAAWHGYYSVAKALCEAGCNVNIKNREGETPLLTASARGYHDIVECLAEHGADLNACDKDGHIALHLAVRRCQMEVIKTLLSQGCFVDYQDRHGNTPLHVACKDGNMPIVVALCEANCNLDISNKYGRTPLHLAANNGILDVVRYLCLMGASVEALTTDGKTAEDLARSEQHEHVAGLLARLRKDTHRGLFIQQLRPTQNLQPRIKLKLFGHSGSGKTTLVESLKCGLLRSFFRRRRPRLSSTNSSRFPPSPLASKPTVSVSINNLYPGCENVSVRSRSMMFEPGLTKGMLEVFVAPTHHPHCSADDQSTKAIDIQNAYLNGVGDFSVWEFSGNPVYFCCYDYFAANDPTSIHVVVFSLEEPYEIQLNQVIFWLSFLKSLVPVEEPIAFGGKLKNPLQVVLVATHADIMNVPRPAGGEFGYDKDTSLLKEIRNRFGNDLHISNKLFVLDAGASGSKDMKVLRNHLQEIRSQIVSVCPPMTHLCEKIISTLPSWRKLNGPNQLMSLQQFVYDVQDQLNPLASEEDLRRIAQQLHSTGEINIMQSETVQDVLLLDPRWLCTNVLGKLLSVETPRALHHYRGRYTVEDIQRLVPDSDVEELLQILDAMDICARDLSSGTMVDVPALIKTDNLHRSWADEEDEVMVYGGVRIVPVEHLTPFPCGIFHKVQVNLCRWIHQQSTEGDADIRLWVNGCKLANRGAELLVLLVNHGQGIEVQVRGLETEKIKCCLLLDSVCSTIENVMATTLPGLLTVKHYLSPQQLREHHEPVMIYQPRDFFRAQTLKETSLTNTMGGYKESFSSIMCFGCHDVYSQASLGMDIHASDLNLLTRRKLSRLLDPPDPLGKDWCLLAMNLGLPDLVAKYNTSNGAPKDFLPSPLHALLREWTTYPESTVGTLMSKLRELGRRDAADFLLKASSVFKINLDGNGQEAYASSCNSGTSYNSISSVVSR
For test [4], the target named is Cyclin-dependent kinase 2 (Homo sapiens) (UniProt P24941). Nature of the test: Competitive binding affinity to CDK2 (unknown origin) at 10 uM in presence of ATP relative to control. The gist of the method:
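In vitro ATP-site competition binding assay across a diverse panel of 128 kinases, with each compound tested at a single concentration. Kinase binding is expressed relative to control.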

The target of test [5] is Mitogen-activated protein kinase kinase kinase 10 (Homo sapiens) (UniProt Q02779). Kind of test: Competitive binding affinity to MLK2 (unknown origin) at 10 uM in presence of ATP relative to control.
Sequence of Mitogen-activated protein kinase kinase kinase 10 (Homo sapiens) (Q02779 whole entry, looked up): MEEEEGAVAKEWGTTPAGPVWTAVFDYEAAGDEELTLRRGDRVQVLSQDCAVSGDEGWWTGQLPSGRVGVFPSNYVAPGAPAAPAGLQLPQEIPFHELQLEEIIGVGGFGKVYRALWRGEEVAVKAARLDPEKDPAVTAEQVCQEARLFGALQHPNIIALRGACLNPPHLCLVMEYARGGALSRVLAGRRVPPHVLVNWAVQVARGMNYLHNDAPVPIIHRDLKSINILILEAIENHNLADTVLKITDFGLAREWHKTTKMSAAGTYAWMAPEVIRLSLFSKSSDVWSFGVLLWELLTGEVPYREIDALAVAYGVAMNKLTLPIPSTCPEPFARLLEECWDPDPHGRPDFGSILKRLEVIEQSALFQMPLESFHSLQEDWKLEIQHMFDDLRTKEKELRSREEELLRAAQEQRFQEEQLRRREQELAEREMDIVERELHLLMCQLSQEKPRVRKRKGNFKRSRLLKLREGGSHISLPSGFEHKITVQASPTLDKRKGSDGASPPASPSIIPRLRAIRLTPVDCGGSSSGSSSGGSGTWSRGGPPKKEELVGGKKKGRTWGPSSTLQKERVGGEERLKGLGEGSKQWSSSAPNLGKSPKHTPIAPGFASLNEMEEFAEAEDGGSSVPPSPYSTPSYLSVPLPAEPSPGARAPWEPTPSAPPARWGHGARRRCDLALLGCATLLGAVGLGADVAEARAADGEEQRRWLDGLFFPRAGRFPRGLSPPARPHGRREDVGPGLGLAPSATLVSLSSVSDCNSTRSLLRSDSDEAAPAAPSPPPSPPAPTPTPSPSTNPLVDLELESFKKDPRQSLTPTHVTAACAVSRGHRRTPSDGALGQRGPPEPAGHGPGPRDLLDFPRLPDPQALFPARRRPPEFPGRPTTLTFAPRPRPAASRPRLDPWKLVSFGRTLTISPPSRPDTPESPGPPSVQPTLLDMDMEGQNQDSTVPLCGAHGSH
Test [6] has as its target Dual specificity testis-specific protein kinase 1 (Homo sapiens) (UniProt Q15569). Nature of the test: Competitive binding affinity to TESK1 (unknown origin) at 10 uM in presence of ATP relative to control.
The target in test [7] is Mitogen-activated protein kinase kinase kinase 11 (Homo sapiens) (UniProt Q16584). Nature of the test: Competitive binding affinity to MLK3 (unknown origin) at 10 uM in presence of ATP relative to control.
Sequence of Mitogen-activated protein kinase kinase kinase 11 (Homo sapiens) (Q16584 whole entry, looked up): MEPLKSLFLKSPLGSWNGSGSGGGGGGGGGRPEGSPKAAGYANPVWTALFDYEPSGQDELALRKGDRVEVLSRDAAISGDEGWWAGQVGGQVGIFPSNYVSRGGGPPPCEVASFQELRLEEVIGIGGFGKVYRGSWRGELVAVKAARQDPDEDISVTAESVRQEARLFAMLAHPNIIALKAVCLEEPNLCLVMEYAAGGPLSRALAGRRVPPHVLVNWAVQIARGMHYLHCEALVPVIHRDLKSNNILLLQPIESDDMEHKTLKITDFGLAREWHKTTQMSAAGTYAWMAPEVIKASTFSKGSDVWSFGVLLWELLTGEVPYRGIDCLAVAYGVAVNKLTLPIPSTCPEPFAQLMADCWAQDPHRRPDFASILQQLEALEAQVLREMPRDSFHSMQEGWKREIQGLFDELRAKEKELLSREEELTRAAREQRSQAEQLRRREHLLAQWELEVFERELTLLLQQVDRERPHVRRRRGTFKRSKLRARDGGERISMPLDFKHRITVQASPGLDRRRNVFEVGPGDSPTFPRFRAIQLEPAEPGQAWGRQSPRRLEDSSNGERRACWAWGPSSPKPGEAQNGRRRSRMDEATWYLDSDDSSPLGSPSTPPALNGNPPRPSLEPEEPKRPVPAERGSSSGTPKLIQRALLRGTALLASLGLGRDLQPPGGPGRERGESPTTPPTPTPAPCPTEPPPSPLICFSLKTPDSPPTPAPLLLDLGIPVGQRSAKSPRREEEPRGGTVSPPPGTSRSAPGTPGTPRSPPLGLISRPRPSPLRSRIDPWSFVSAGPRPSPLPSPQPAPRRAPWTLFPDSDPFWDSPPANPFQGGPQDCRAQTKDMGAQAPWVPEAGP
Test [8] concerns the target Mitogen-activated protein kinase kinase kinase 9 (Homo sapiens) (UniProt P80192). Kind of test: Competitive binding affinity to MLK1 (unknown origin) at 10 uM in presence of ATP relative to control.
Test [9] concerns Tyrosine-protein kinase ABL1 (Homo sapiens), P00519 [M351T]. Nature of the test: Competitive binding affinity to ABL1 M351T mutant (unknown origin) at 10 uM in presence of ATP relative to control.
Test [10] deals with Tyrosine-protein kinase ABL1 (Homo sapiens), P00519 [Y253F]. Kind of test: Competitive binding affinity to ABL1 Y253F mutant (unknown origin) at 10 uM in presence of ATP relative to control.
Test [11] has as its system Phosphatidylinositol 4,5-bisphosphate 3-kinase catalytic subunit alpha isoform (Homo sapiens), P42336 [E545K]. Kind of test: Competitive binding affinity to PIK3CA E545K mutant (unknown origin) at 10 uM in presence of ATP relative to control.
Test [12] has as its target Dual specificity tyrosine-phosphorylation-regulated kinase 1B (Homo sapiens) (UniProt Q9Y463). Nature of the test: Competitive binding affinity to DYRK1B (unknown origin) at 10 uM in presence of ATP relative to control.
Test [13] has as its target Serine/threonine-protein kinase SIK2 (Homo sapiens) (UniProt Q9H0K1). Nature of the test: Competitive binding affinity to SNF1LK2 (unknown origin) at 10 uM in presence of ATP relative to control.
Test [14] addresses Cyclin-dependent kinase 14 (Homo sapiens) (UniProt O94921). Kind of test: Competitive binding affinity to PFTK1 (unknown origin) at 10 uM in presence of ATP relative to control.
Test [15] deals with T1, Serine/threonine-protein kinase tousled-like 1 (Homo sapiens) (UniProt Q9UKI8).
T1 sequence (whole entry): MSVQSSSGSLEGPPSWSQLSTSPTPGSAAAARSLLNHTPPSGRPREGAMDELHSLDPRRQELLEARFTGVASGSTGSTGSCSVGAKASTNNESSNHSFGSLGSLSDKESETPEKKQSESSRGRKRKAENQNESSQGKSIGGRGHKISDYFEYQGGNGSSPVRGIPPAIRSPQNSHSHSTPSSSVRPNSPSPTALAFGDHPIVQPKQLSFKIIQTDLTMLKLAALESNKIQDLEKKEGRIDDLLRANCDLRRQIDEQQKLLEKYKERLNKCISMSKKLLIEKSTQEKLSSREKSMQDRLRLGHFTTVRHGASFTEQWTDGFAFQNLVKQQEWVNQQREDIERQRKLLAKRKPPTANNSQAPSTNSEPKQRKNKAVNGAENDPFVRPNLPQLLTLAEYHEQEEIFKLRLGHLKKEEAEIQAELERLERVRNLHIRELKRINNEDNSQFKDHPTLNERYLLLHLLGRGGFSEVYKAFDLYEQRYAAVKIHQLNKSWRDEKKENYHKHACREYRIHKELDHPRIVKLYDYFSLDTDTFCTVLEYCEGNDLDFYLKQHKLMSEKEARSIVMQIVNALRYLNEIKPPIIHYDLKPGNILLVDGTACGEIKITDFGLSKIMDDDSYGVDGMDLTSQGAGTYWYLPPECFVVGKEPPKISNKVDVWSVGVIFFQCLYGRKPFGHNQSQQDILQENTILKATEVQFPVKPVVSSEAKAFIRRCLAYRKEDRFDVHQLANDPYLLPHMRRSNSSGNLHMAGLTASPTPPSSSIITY
Nature of the test: Competitive binding affinity to TLK1 (unknown origin) at 10 uM in presence of ATP relative to control.

Test [16] has as its target Mitogen-activated protein kinase 4 (Homo sapiens, UniProt P31152). Kind of test: Competitive binding affinity to ERK4 (unknown origin) at 10 uM in presence of ATP relative to control.
The target of test [17] is Serine/threonine-protein kinase pim-3 (Homo sapiens) (UniProt Q86V86). Kind of test: Competitive binding affinity to PIM3 (unknown origin) at 10 uM in presence of ATP relative to control.
The target of test [18] is T2, Serine/threonine-protein kinase 17B (Homo sapiens) (UniProt O94768).
T2 sequence (whole entry): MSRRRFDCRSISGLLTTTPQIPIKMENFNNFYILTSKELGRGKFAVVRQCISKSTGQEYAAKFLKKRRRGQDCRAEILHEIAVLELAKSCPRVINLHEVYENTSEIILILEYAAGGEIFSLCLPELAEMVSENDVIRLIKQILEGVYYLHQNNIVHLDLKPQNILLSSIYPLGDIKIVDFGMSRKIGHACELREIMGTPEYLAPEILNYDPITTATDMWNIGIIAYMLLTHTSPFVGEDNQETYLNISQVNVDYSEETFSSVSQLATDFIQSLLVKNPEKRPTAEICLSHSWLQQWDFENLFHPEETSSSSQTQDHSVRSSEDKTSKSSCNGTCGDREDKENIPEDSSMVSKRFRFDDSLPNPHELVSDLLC
Nature of the test: Competitive binding affinity to STK17B (unknown origin) at 10 uM in presence of ATP relative to control.

For orientation: inhibition means the share of the control response that was lost under treatment.

Sequence of Activin receptor type-2B (Homo sapiens) (Q13705 whole entry): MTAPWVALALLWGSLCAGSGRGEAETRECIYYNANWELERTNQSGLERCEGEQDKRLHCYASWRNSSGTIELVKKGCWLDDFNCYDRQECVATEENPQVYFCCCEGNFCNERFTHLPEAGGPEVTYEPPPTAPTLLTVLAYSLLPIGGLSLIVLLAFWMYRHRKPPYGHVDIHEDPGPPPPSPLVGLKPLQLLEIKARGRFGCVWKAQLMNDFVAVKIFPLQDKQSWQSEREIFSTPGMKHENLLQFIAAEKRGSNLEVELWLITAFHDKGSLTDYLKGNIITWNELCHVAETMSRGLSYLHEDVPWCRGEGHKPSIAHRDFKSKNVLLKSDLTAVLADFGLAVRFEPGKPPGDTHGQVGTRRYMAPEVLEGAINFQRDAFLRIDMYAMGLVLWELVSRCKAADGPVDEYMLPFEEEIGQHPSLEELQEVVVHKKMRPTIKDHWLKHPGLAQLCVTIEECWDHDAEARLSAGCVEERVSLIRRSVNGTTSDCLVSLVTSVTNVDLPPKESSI
Sequence of Mitogen-activated protein kinase 4 (P31152 whole entry): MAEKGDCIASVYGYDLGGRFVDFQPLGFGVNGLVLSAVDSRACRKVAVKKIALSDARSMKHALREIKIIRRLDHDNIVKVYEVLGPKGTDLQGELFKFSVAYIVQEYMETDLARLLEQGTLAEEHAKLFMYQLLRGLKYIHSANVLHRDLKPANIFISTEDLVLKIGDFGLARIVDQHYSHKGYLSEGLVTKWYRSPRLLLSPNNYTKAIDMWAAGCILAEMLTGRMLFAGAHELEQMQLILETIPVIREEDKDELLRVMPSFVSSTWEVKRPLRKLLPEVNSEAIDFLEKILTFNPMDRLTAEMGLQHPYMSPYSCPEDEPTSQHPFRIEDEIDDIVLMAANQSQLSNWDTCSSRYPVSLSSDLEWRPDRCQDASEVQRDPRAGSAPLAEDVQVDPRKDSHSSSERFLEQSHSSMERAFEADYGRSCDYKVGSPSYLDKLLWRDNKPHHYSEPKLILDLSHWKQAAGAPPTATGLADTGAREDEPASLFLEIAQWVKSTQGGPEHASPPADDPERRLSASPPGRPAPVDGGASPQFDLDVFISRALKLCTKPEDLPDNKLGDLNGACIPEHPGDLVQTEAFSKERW
Sequence of Glycogen synthase kinase-3 beta (P49841 whole entry, looked up): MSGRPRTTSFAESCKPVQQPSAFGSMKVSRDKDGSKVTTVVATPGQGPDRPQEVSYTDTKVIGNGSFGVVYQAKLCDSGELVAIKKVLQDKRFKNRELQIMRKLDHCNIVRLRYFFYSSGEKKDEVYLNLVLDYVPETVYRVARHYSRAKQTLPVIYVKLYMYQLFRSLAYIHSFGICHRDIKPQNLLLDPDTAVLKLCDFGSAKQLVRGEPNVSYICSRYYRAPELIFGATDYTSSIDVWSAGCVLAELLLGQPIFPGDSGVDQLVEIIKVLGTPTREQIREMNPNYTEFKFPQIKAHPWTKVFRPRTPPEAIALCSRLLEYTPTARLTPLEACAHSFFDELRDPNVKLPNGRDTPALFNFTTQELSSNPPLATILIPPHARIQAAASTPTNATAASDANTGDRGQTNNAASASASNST

`O[C@H]1CC[C@H](Nc2nccc(-n3ccc4ccccc43)n2)CC1`: the inhibition in test [1] was under 50%; in test [2], under 50%; in [3], under 50%; in [4] it was 90%; in test [5], under 50%; in test [6] it was 82%. In addition, the inhibition is under 50% in [7]; under 50% in [8]; under 50% in [9]; under 50% in test [10]; under 50% in test [11]; 100% in test [12]. The inhibition was under 50% in test [13]; under 50% in test [14]; under 50% in test [15]; 63% in test [16]; under 50% in test [17].
As to `O[C@H]1CC[C@H](Nc2nccc(-n3nnc4ccccc43)n2)CC1`, the inhibition is 100% in test [1]; 74% in test [2]; 98% in [3]; 94% in [4]; under 50% in [5]; under 50% in [6]. The inhibition was under 50% in test [7]; under 50% in test [8]; under 50% in test [9]; 66% in [10]; 88% in [11]; 100% in test [12]. The inhibition was 73% in [13]; 79% in test [14]; under 50% in [15]; 100% in test [16]; 88% in [17].
Take `CS(=O)(=O)CCCOc1cccc2c1ccn2-c1ccnc(N[C@H]2CC[C@H](C(=O)N3CCC(O)CC3)CC2)n1`: the inhibition in test [1], in test [3] and in test [16] was over 85% in each case.
Consider `O=C([C@H]1CC[C@H](Nc2nccc(-n3nnc4ccccc43)n2)CC1)N1CCOCC1`, for which the inhibition in test [18] is under 50%.
On to `O[C@H]1CC[C@H](Nc2nccc(-n3ncc4ccccc43)n2)CC1`, for which the inhibition in test [1] is 82%; in test [2] it was under 50%; in [3] it was under 50%; in [4] it was 94%; in [5], under 50%; in [6], 82%. Besides, the inhibition was under 50% in [7]; under 50% in test [8]; under 50% in test [9]; under 50% in [10]; 82% in [11]; 99% in [12]. In addition, the inhibition in test [13] was under 50%; in test [14], under 50%; in test [15], under 50%; in test [16] it was 99%; in test [17], 96%.
For the compound `O[C@H]1CC[C@H](Nc2nccc(-c3n[nH]c4ccccc34)n2)CC1`, the inhibition was under 50% in test [2]; 100% in test [4]; 98% in test [6]; 88% in test [7]; under 50% in test [9]; under 50% in [10]. Besides, the results for the inhibition in test [18] and in test [15] were 99% and 90%, respectively.
On to `N[C@H]1CC[C@H](Nc2nccc(-n3nnc4ccccc43)n2)CC1`, for which the inhibition in test [18] was determined as 92%.
